Tests used:
P388 [1] = test: The influence (2.5 uM) on Guanine nucleotide pools of Natural P388 sensitive cell lines measured as conc. of GMP; assay type: functional, Mus musculus
Method in brief: (§1)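 Log-phase P388/S (parental) or P388/R cells (TR-resistant, selected to grow in 1 mM TR) exposed 18 h to the stated concentration. Cells then washed in cold saline, extracted with cold 10% TCA and neutralized with tri-n-octylamine/freon. GMP, GDP and GTP quantified by SAX HPLC: 0.03 M ammonium phosphate pH 3.5, then gradient to 0.6 M, pH 3.8. Values as nmol/10^6 cells.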

P388 [2] = test: The influence (2.5 uM) on Guanine nucleotide pools of Natural P388 sensitive cell lines measured as conc. of GTP; assay type: functional, Mus musculus; method in brief: as §1
P388 [3] = test: The influence (5 uM) on Guanine nucleotide pools of Natural P388 sensitive cell lines measured as conc. of GDP; assay type: functional, Mus musculus; method in brief: as §1
P388 [4] = test: The influence (5 uM) on Guanine nucleotide pools of Natural P388 sensitive cell lines measured as conc. of GMP; assay type: functional, Mus musculus; method in brief: as §1
P388 [5] = test: The influence (5 uM) on Guanine nucleotide pools of Natural P388 sensitive cell lines measured as conc. of GTP; assay type: functional, Mus musculus; method in brief: as §1
P388 [6] = test: The influence (2.5 uM) on Guanine nucleotide pools of Natural P388 resistant cell lines measured as conc. of GDP; assay type: functional, Mus musculus; method in brief: as §1
P388 [7] = test: The influence (2.5 uM) on Guanine nucleotide pools of Natural P388 resistant cell lines measured as conc. of GMP; assay type: functional, Mus musculus; method in brief: as §1
P388 [8] = test: The influence (2.5 uM) on Guanine nucleotide pools of Natural P388 resistant cell lines measured as conc. of GTP; assay type: functional, Mus musculus; method in brief: as §1
P388 [9] = test: The influence (2.5 uM) on Guanine nucleotide pools of Natural P388 sensitive cell lines measured as conc. of GDP; assay type: functional, Mus musculus; method in brief: as §1
P388 [10] = test: The influence (5000 uM) on Guanine nucleotide pools of Natural P388 resistant cell lines measured as conc. of GDP; assay type: functional, Mus musculus; method in brief: as §1
P388 [11] = test: The influence (5000 uM) on Guanine nucleotide pools of Natural P388 resistant cell lines measured as conc. of GMP; assay type: functional, Mus musculus; method in brief: as §1
P388 [12] = test: The influence (5000 uM) on Guanine nucleotide pools of Natural P388 resistant cell lines measured as conc. of GTP; assay type: functional, Mus musculus; method in brief: as §1
P388 [13] = test: The cytotoxic concentration against P388 leukemia cell; assay type: functional; conditions: Mus musculus, read-out: ID50 (the source's name)
Mus musculus = species: Mus musculus; test: Compound was tested for its degradation by TAD-phosphodiesterase; assay type: functional
Method in brief: (§2)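 Dinucleotide incubated as substrate at 7.5 mM in 0.03 M Tris-MgCl2, pH 7.6, for 30 min with enzyme: line 1, partially purified TAD-phosphodiesterase from colon-38 carcinoma cells; line 2, snake venom phosphodiesterase. Degradation quantified by HPLC as AMP or TRMP formed, or parent dinucleotide lost, depending on substrate. Expressed relative to TAD hydrolysis set at 100%.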

snake = test: Compound was tested for its degradation by venom phosphodiesterase; assay type: functional; method in brief: as §2
[14] = target: Inosine-5'-monophosphate dehydrogenase 2 (Mus musculus, UniProt P24547); test: Compound was tested for inhibitory activity against Inosine-5'-monophosphate dehydrogenase, the type of inhibition in not competitive
Chain of Inosine-5'-monophosphate dehydrogenase 2 (P24547 whole entry): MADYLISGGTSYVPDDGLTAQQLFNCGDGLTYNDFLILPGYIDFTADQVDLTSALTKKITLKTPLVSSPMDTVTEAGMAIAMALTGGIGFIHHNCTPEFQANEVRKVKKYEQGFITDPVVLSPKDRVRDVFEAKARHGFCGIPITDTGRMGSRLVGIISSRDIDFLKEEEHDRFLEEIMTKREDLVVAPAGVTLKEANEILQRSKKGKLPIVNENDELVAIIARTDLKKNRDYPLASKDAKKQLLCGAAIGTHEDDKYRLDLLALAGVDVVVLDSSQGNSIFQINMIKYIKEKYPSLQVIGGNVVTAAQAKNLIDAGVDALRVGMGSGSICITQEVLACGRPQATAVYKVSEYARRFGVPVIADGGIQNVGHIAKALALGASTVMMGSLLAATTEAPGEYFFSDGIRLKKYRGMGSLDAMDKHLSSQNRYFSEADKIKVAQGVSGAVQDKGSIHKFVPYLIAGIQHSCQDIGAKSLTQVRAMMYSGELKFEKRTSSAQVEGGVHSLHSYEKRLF
Method in brief: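 Partially purified IMP dehydrogenase; kinetics run at 3 inhibitor concentrations against 6 levels of substrate NAD or IMP (0.25, 0.5, 1, 2, 4 and 6 × Km). Inhibition type judged from these kinetics.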

P388 [15] = test: The influence (100 uM) on Guanine nucleotide pools of Natural P388 resistant cell lines measured as conc. of GDP; assay type: functional, Mus musculus; method in brief: as §1
P388 [16] = test: The influence (100 uM) on Guanine nucleotide pools of Natural P388 resistant cell lines measured as conc. of GMP; assay type: functional, Mus musculus; method in brief: as §1
P388 [17] = test: The influence (100 uM) on Guanine nucleotide pools of Natural P388 resistant cell lines measured as conc. of GTP; assay type: functional, Mus musculus; method in brief: as §1
P388 [18] = test: The influence (100 uM) on Guanine nucleotide pools of Natural P388 sensitive cell lines measured as conc. of GDP; assay type: functional, Mus musculus; method in brief: as §1
P388 [19] = test: The influence (100 uM) on Guanine nucleotide pools of Natural P388 sensitive cell lines measured as conc. of GMP; assay type: functional, Mus musculus; method in brief: as §1
P388 [20] = test: The influence (100 uM) on Guanine nucleotide pools of Natural P388 sensitive cell lines measured as conc. of GTP; assay type: functional, Mus musculus; method in brief: as §1
P388 [21] = test: The influence (50 uM) on Guanine nucleotide pools of Natural P388 resistant cell lines measured as conc. of GDP; assay type: functional, Mus musculus; method in brief: as §1
P388 [22] = test: The influence (50 uM) on Guanine nucleotide pools of Natural P388 resistant cell lines measured as conc. of GMP; assay type: functional, Mus musculus; method in brief: as §1
P388 [23] = test: The influence (50 uM) on Guanine nucleotide pools of Natural P388 resistant cell lines measured as conc. of GTP; assay type: functional, Mus musculus; method in brief: as §1
P388 [24] = test: The influence (50 uM) on Guanine nucleotide pools of Natural P388 sensitive cell lines measured as conc. of GDP; assay type: functional, Mus musculus; method in brief: as §1
P388 [25] = test: The influence (50 uM) on Guanine nucleotide pools of Natural P388 sensitive cell lines measured as conc. of GMP; assay type: functional, Mus musculus; method in brief: as §1
P388 [26] = test: The influence (50 uM) on Guanine nucleotide pools of Natural P388 sensitive cell lines measured as conc. of GTP; assay type: functional, Mus musculus; method in brief: as §1

For NC(=O)c1csc([C@@H]2O[C@H](CO)[C@@H](O)[C@H]2O)n1 [TIAZOFURIN], the Control (P388 [1]) was 12%, the Control (P388 [2]) was 51% and the Control (P388 [3]) was 36%. The Control (P388 [4]) was 8%, the Control (P388 [5]) was 34% and the Control (P388 [6]) was 88%. The Control (P388 [7]) was 98%, the Control (P388 [8]) was 111% and the Control (P388 [9]) was 41%. It also gave a Control (P388 [10]) of 74%, a Control (P388 [11]) of 0% and a Control (P388 [12]) of 52%.

NC(=O)c1csc([C@@H]2O[C@H](COP(=O)(O)OP(=O)(O)CC[C@H]3O[C@@H](n4cnc5c(N)ncnc54)[C@H](O)[C@@H]3O)[C@@H](O)[C@H]2O)n1 showed an IC50 (P388 [13]) of 2.8 µM, a hydrolysis relative to TAD (Mus musculus) of 13% and a hydrolysis relative to TAD (snake) of 37.6%.

NC(=O)c1csc([C@@H]2O[C@H](CCP(=O)(O)OP(=O)(O)OC[C@H]3O[C@@H](n4cnc5c(N)ncnc54)[C@H](O)[C@@H]3O)[C@@H](O)[C@H]2O)n1 gave a Ki [14] of 1.97 µM, an IC50 (P388 [13]) of 100 µM and a hydrolysis relative to TAD (Mus musculus) of 10.4%. For the same compound, the hydrolysis relative to TAD (snake) was 27.2%.

In the case of NC(=O)c1csc([C@@H]2O[C@H](COP(=O)(O)CP(=O)(O)OC[C@@H]3O[C@H](n4cnc5c(N)ncnc54)[C@@H](O)[C@H]3O)[C@@H](O)[C@H]2O)n1, the Ki [14] is reported as 0.23 µM, the IC50 (P388 [13]) is reported as 45 µM and the Control (P388 [15]) is reported as 34%. It also gave a Control (P388 [16]) of 3%, a Control (P388 [17]) of 8% and a Control (P388 [18]) of 19%. For the same compound, the Control (P388 [19]) was 6%, the Control (P388 [20]) was 39% and the Control (P388 [21]) was 24%. It also gave a Control (P388 [22]) of 3%, a Control (P388 [23]) of 5% and a Control (P388 [24]) of 24%. For the same compound, the Control (P388 [25]) was 14%, the Control (P388 [26]) was 24% and the hydrolysis relative to TAD (Mus musculus) was 0%. The hydrolysis relative to TAD (snake) was 0%.

For NC(=O)c1csc([C@H]2O[C@@H](COP(=O)(O)OP(=O)(O)OC[C@H]3O[C@@H](n4cnc5c(N)ncnc54)[C@H](O)[C@@H]3O)[C@H](O)[C@@H]2O)n1, the Ki [14] was 0.24 µM, the IC50 (P388 [13]) was 2.1 µM and the hydrolysis relative to TAD (Mus musculus) was 100%. It also gave a hydrolysis relative to TAD (snake) of 100%.

Reference: ChEMBL document CHEMBL1123434, “Thiazole-4-carboxamide adenine dinucleotide (TAD). Analogues stable to phosphodiesterase hydrolysis” (J Med Chem, 1986)
